Here are results for eight molecules from ChEMBL document CHEMBL3407383, “Design, synthesis and biological profile of new inhibitors of multidrug resistance associated proteins carrying a polycyclic scaffold” (Eur J Med Chem, 2015).

A short description of series [1]: Cytotoxicity against human HL60 cells assessed as cell viability at 10 uM by MTT assay. It counts as cell-based. The settings on record: hl-60, 10 µM. In general terms: Tetrazolium dyes change colour on reduction, which living cells bring about.
Series [2] concerns the target T1, Multidrug resistance protein 1/Multidrug resistance associated protein 1 (Homo sapiens, UniProt P33527+P08183). Nature of the series: Inhibition of MDR1/MRP1 overexpressed in doxorubicin-resistant human HL60R cells assessed as DXR accumulation at 10 uM incubated for 2 hrs prior to DXR challenge measured after 2 hrs by fluorescence assay relative to control. The class given is cell-based. A digest of the protocol: (§1)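 HL60 and HL60R cells (2.5 × 10^5 cells/mL) preincubated 2 h with compound, then 2 h with 10 µM DXR. Washed twice in cold PBS, resuspended at 1 × 10^6 cells/mL. Anthracycline fluorescence read immediately by flow cytometry (excitation 488 nm, emission 600 nm, log scale). Mean ± SD, ≥3 independent experiments; one-way ANOVA versus HL60R.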

The target of series [3] is T2, ATP-dependent translocase ABCB1 (Homo sapiens, UniProt P08183). The series is described as follows: Reversal of human MDR1-mediated drug efflux in mouse L5178 cells using rhodamine 123 as substrate assessed as fluorescence activity ratio at 0.8 uM incubated for 10 mins prior to substrate addition measured after 20 mins by FACScan flow cytometry relative to control. It counts as cell-based. The settings on record: l5178, 20 min. Summed up:
(§2)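 L5178 MDR1-transfected and parental mouse lymphoma cells at 2 × 10^6/mL in serum-free McCoy's 5A. Preincubated with compound (0.4–40 µM) for 10 min at room temperature, then rhodamine-123 (5.2 µM final) added for 20 min at 37 °C; washed twice, resuspended in PBS, read by flow cytometry. Verapamil as positive control. R = (MDR treated/MDR control)/(parental treated/parental control).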
For orientation: A flow cytometer gives signals particle by particle.

In series [4] the test system is HL60R. Nature of the series: Potentiation of doxorubicin-induced cytotoxicity in human HL60R cells at 10 uM incubated for 2 hrs prior to doxorubicin challenge measured after 24 to 48 hrs by trypan blue staining-based haemocytometry. It counts as functional, cell-based. A digest of the protocol:
(§3)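 HL60R cells seeded at 1.5 × 10^5 cells/mL; after 24 h, exposed to compound (10 µM) for 2 h, then 10 µM DXR added. Viable cells counted by Trypan Blue exclusion in a Bürker haemocytometer at 24 and 48 h. Mean ± SD, at least three independent experiments.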

The nature of series [5]: Cytotoxicity against human HL60R cells assessed as effect on cell cycle at 10 uM. The class given is cell-based.
Series [6] has as its target T2, ATP-dependent translocase ABCB1. Nature of the series: Reversal of human MDR1-mediated drug efflux in mouse L5178 cells using rhodamine 123 as substrate assessed as fluorescence activity ratio at 0.4 uM incubated for 10 mins prior to substrate addition measured after 20 mins by FACScan flow cytometry relative to control. The class given is cell-based. The settings on record: l5178, 20 min. A digest of the protocol: as §2

Series [7] can be described thus: Cytotoxicity against human HL60 cells assessed as effect on cell cycle at 10 uM. The class given is cell-based. The settings on record: hl-60, 10 µM.
Series [8] concerns the target T1, Multidrug resistance protein 1/Multidrug resistance associated protein 1. Nature of the series: Activity at human MDR1/MRP1 overexpressed in doxorubicin-resistant human HL60R cells assessed as ATP consumption at 10 uM after 2 hrs by luminescence assay (reference value: 6350 +/- 303 RLU). It counts as cell-based. A digest of the protocol:
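HL60R cells at 2.5 × 10^5 cells/mL exposed to 10 µM compound (DMSO solution) for 2 h at 37 °C, 5% CO2; washed twice in cold PBS, resuspended at 1 × 10^6 cells/mL. 1 × 10^5 cells lysed in swab by 20 s agitation; ATP read by luciferase/d-luciferin bioluminescence on a luminometer.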

Series [9] has as its target T2, ATP-dependent translocase ABCB1. Nature of the series: Reversal of human MDR1-mediated drug efflux in mouse L5178 cells using rhodamine 123 as substrate assessed as fluorescence activity ratio at 40 uM incubated for 10 mins prior to substrate addition measured after 20 mins by FACScan flow cytometry relative to control. It counts as cell-based. The settings on record: l5178, 20 min.

The subject of series [10] is HL60R. The series is described as follows: Potentiation of doxorubicin-induced cell cycle arrest in human HL60R cells assessed as accumulation at G0/G1 phase at 10 uM after 24 hrs by propidium iodide staining-based flow cytometry. It counts as functional. A digest of the protocol: (§4)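 HL60R cells treated with compound plus 10 µM DXR for 24 and 48 h. Fixed in 70% ice-cold ethanol at -20 °C overnight, stained with PI 5 µg/mL plus DNase-free RNase A 10 µg/mL in PBS, 30 min at 37 °C in the dark. PI red fluorescence acquired on a linear scale at 600 nm by flow cytometry.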

Series [11] concerns the target T2, ATP-dependent translocase ABCB1. Nature of the series: Reversal of human MDR1-mediated drug efflux in mouse L5178 cells using rhodamine 123 as substrate assessed as fluorescence activity ratio at 4 uM incubated for 10 mins prior to substrate addition measured after 20 mins by FACScan flow cytometry relative to control. The class given is cell-based. The settings on record: l5178, 20 min.

Series [12] can be described thus: Lipophilicity, log P of the compound. The class given is physicochemical. The settings on record: octanol/water.
Series [13] can be described thus: Cytotoxicity against human HL60R cells assessed as cell viability at 10 uM by MTT assay. The class given is cell-based.
The target in series [14] is T1, Multidrug resistance protein 1/Multidrug resistance associated protein 1. Nature of the series: Inhibition of MDR1/MRP1 overexpressed in doxorubicin-resistant human HL60R cells assessed as DXR accumulation at 0.4 uM incubated for 2 hrs prior to DXR challenge measured after 2 hrs by fluorescence assay relative to control. The class given is cell-based. A digest of the protocol: as §1

Series [15] concerns the target T2, ATP-dependent translocase ABCB1. Nature of the series: Reversal of human MDR1-mediated drug efflux in mouse L5178 cells using rhodamine 123 as substrate at 40 uM incubated for 10 mins prior to substrate addition by FACScan flow cytometry relative to verapamil. It counts as cell-based. The settings on record: l5178, 10 min. A digest of the protocol: as §2
The subject of series [16] is HL60R. Nature of the series: Potentiation of doxorubicin-induced cytotoxicity in human HL60R cells assessed as impairment of cell growth at 10 uM incubated for 2 hrs prior to doxorubicin challenge measured up to 24 hrs by trypan blue staining-based haemocytometry. It counts as functional. A digest of the protocol:
as §3

For series [17], the system named is HL60R. Nature of the series: Potentiation of doxorubicin-induced cell cycle arrest in human HL60R cells assessed as exit from mitosis at 10 uM after 48 hrs by propidium iodide staining-based flow cytometry. It counts as functional. Summed up:
as §4

Series [18] has as its system HL60R. Nature of the series: Potentiation of doxorubicin-induced cell cycle arrest in human HL60R cells assessed as accumulation at G2/M phase at 10 uM after 24 hrs by propidium iodide staining-based flow cytometry. The class given is functional. A digest of the protocol:
as §4

Series [19] relates to HL60R. Nature of the series: Potentiation of doxorubicin-induced cytotoxicity in human HL60R cells assessed as restart of cell growth at 10 uM incubated for 2 hrs prior to doxorubicin challenge measured after 24 hrs by trypan blue staining-based haemocytometry relative to control. The class given is functional. Summed up: as §3
The subject of series [20] is HL60R. Nature of the series: Potentiation of doxorubicin-induced cytotoxicity in human HL60R cells at 10 uM incubated for 2 hrs prior to doxorubicin challenge measured after 24 hrs by trypan blue staining-based haemocytometry. The class given is functional, cell-based. A digest of the protocol: as §3
For series [21], the system named is HL60R. The series is described as follows: Induction of apoptosis in human HL60R cells assessed as nuclear fragmentation at 10 uM after 48 hrs by […] staining-based fluorescence microscopy.
A short description of series [22]: Cell cycle arrest in human HL60R cells assessed as accumulation at G2/M phase at 10 uM after 24 hrs by propidium iodide staining-based flow cytometry. The class given is functional. A digest of the protocol: as §4
A short description of series [23]: Cell cycle arrest in human HL60R cells assessed as exit from mitosis at 10 uM after 24 hrs by propidium iodide staining-based flow cytometry. The class given is functional. A digest of the protocol: as §4
In series [24] the test system is HL60R. The series is described as follows: Induction of apoptosis in human HL60R cells assessed as chromatin condensation at 10 uM after 48 hrs by […] staining-based fluorescence microscopy. It counts as functional, cell-based. Summed up:
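HL60R cells co-treated 48 h with 10 µM compound plus 10 µM DXR. Cytospun onto slides (150 g, 5 min), PBS-washed, fixed in 4% paraformaldehyde, permeabilized with 0.5% Triton X-100 for 5 min at 4 °C, stained with Hoechst 0,1 mg/mL. Nuclear morphology examined by fluorescence microscopy.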

The logP is the decadic logarithm of the partition coefficient of the neutral form, usually between octanol and water. A lower logP goes with a more hydrophilic compound.

Activity calls are given as the source filed them. The rule behind the calls is not given here.

T2 sequence (P08183 whole entry): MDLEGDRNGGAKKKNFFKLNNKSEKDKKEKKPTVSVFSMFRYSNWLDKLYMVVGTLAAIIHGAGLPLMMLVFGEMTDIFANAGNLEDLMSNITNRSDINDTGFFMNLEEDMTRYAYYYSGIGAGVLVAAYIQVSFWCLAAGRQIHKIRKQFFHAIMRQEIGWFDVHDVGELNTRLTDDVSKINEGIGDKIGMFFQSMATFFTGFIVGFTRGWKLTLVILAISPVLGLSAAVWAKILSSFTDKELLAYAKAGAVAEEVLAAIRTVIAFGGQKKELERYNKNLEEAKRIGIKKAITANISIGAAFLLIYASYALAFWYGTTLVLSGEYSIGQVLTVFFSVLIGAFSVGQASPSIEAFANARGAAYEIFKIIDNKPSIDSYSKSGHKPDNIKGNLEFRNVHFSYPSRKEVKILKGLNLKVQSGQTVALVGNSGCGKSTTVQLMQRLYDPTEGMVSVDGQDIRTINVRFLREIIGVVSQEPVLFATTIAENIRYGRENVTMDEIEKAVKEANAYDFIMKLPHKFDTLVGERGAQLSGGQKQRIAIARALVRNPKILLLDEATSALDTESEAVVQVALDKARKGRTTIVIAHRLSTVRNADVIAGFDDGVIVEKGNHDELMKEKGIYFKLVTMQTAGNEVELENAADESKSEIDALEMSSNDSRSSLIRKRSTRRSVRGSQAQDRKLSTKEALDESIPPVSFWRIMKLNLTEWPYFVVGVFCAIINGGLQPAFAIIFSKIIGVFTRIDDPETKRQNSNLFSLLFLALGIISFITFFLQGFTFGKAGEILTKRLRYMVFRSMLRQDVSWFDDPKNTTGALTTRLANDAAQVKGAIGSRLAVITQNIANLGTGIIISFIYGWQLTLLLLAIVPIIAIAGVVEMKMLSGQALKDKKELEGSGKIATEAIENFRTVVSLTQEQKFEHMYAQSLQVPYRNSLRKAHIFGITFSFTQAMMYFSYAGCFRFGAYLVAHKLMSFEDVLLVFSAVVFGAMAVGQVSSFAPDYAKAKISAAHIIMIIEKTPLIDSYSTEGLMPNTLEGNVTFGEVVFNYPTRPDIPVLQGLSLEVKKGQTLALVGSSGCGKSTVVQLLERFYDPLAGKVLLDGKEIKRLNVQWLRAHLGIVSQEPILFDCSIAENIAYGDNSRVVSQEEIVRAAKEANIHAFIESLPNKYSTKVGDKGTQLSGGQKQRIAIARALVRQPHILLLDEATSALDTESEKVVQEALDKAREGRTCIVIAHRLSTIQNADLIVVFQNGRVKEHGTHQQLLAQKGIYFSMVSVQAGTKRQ

`O=C1[C@@H]2[C@H]3c4ccccc4[C@H](c4ccccc43)[C@@H]2C(=O)N1CC#CCN1CCN(C(c2ccc(F)cc2)c2ccc(F)cc2)CC1`: the Activity result in series [1], in series [5], in series [7] and in [13] was “Non-toxic” throughout. In addition, the “inhibition (INH)” value in series [2] is “Active”; in [14], “Not Active”. In addition, the Ratio in series [3] turned out to be 8.22; in series [6], 5.19; in series [9] it was 33.38; in series [11] it was 28.27. For the same molecule, the result with HL60R [4] and in the series with HL60R [10] was Active. Also, the RLU in [8] is 4276. Besides, in series [12], the lipophilicity (logP) came to 6.3.
With `C#CCN1C(=O)[C@@H]2[C@H]3c4ccccc4[C@H](c4ccccc43)[C@@H]2C1=O`, the “inhibition (INH)” value in series [2] is “Not Active”.
Turning to `O=C1[C@@H]2[C@H]3c4ccccc4[C@H](c4ccccc43)[C@@H]2C(=O)N1CC#CCN1CCN(c2ccccc2)CC1`, the Ratio in [15] was 2; in [9], 11.52; in series [11], 7.56. In addition, the Activity entry in series [1], in [5], in series [7] and in [13] was “Non-toxic” throughout. Moreover, the “inhibition (INH)” value in series [2] and in [14] was “Not Active” in each case. Besides, the outcome in the series with HL60R [16] and with HL60R [18] was Active. For the same molecule, the outcome with HL60R [17] and in the series with HL60R [19] was inactive. In addition, the RLU in series [8] turned out to be 3650. The molecule further came in with a lipophilicity (logP) in [12] of 2.54.
With `O=C1[C@@H]2[C@H]3c4ccccc4[C@H](c4ccccc43)[C@@H]2C(=O)N1CC#CCN1CCN(Cc2ccccc2)CC1`, the Ratio was found to be 15 in [15]; 7.76 in [3]; 2.62 in [6]; 85.46 in [9]; 54.832 in [11]. Further, the Activity result in series [1], in [5], in series [7] and in series [13] was “Non-toxic” throughout. In addition, the “inhibition (INH)” value in series [2] is “Active”; in series [14] it was “Not Active”. Moreover, the outcome in the series on HL60R [4] and in the series on HL60R [10] was Active. The RLU in series [8] came out at 3957. In [12], this molecule returned a lipophilicity (logP) of 2.54.
Consider `O=C1[C@@H]2[C@H]3c4ccccc4[C@H](c4ccccc43)[C@@H]2C(=O)N1CC#CCN1CCC(n2c(=O)[nH]c3ccccc32)CC1`, for which the Activity entry in series [1], in series [5], in series [7] and in [13] was “Non-toxic” each time. Besides, the “inhibition (INH)” value in series [2] and in [14] was “Not Active” throughout. In addition, the outcome in the series with HL60R [20] and in the series on HL60R [18] was Active. The RLU in series [8] is recorded as 4363. The Ratio in series [9] is given as 44.6; in [11], 6.39. In [12], this molecule came in with a logP of 2.54.
Regarding `COc1cccc2c1C(=O)c1c(O)c3c(c(O)c1C2=O)C[C@@](O)(C(=O)CO)C[C@@H]3O[C@H]1C[C@H](N)[C@H](O)[C@H](C)O1`, the outcome (in the series with HL60R [21]; in [22]; in the series with HL60R [24]) was Active. The result in [23] was inactive.
Regarding `COc1ccc(CCN(C)CC#CCN2C(=O)[C@@H]3[C@H]4c5ccccc5[C@H](c5ccccc54)[C@@H]3C2=O)cc1OC`, the Activity result in series [1], in [5], in series [7] and in series [13] was “Toxic” throughout. Further, the outcome with HL60R [4] and in the series with HL60R [10] was Active. Also, the RLU in series [8] came out at 2612. Also, the “inhibition (INH)” value in series [14] was “Not Active”.
For `CN1CCN(CC#CCN2C(=O)[C@@H]3[C@H]4c5ccccc5[C@H](c5ccccc54)[C@@H]3C2=O)CC1`, the Activity entry in [1], in series [5], in series [7] and in [13] was “Non-toxic” throughout. Moreover, the “inhibition (INH)” value in [2] and in [14] was “Not Active” throughout. For the same molecule, the result with HL60R [16] and in the series with HL60R [18] was Active. In addition, the result with HL60R [17] and in the series on HL60R [19] was inactive. The RLU in series [8] is on record as 3429. The Ratio came to 64.74 in [9] and 9.59 in [11]. For the same molecule, the logP in [12] stood at 2.54.
